Measurements pooled from the literature.
Lines come from different studies, so protocols differ.
Target: Proto-oncogene tyrosine-protein kinase ROS (ROS1, Homo sapiens, UniProt P08922)

COc1ncccc1-c1cnn2ccc(N3CCN(C(=O)OC(C)C)CC3)nc12 has a remaining binding of 100% (binding, competition with immobilised ligand; 1 µM).
Cc1nn(C)cc1-c1nc2c(N3CCN(Cc4ccc(Cl)cc4)CC3)c(Cl)cnc2[nH]1 gave a remaining binding of 100% (binding, competition with immobilised ligand; 1 µM).
The remaining signal of O=c1[nH]c2ccccc2n1C1CCN(Cc2ccc(-c3[nH]c4cc5ncnc5cc4nc3-c3ccccc3)cc2)CC1 is reported as 101% (cell-free assay; 0.5 µM).
For Cn1cc(-c2cc(F)cc(N3CCn4c(cc5c4CCCC5)C3=O)c2CO)cc(Nc2ccc(N3CCN(C4COC4)CC3)cn2)c1=O, the inhibition was 10% (enzyme activity, inhibitor; 0.1 µM).
With Cn1cncc1[C@](O)(COc1ccc(C#N)cc1-c1ccc(OC(F)(F)F)cc1)c1ccc(C#N)cc1 the remaining binding was 89% (cell-free assay, competition with immobilised ligand; 1 µM).
The remaining binding of Nc1ncc(-c2nc(N3CCOCC3)nc(N3CCOCC3)n2)c(C(F)F)n1 is reported as 54% (binding, competition with immobilised ligand; 10 µM).
For N#CC1(c2ccccn2)CCN(Cc2cc(C(=O)O)c(=O)n3ccccc23)CC1, the remaining binding was 90% (cell-free assay, competition with immobilised ligand; 1 µM).
C#Cc1n[nH]c2c(-c3cn([C@@H](C)c4ccccn4)c(=O)[nH]c3=O)cc(F)cc12 gave an inhibition of 5.1% (enzyme activity, inhibitor; 0.1 µM).
